# Measurements from PubChem BioAssay.
# Calls of active or inactive are those of the source. Unless noted, no stated cut-off is given here; in the data, active means inhibition above about 30%; inactive means the rest.
# Experiments:
# [1] = reducers of endogenous Her2 protein level, primary screen, SKBR3 breast tumor cells, AlphaScreen, ATP viability (AID 461;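 active means Her2 level under about 52% in both replicate screens, with viability over 70% of control, limit read from the data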;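 on Her2 level: lower value means less Her2 protein in the cells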;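 on viability: percent of carrier control wells set as 100% viability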); settings: 18-24 h, measured here: SKBR3 viability, ATP luminescence, at 10 µM
# [2] = target: Receptor tyrosine-protein kinase erbB-2 (Homo sapiens) (UniProt P04626); test: as above; settings: 18-24 h, at 10 µM, stronger effect = lower value
# Chain of Receptor tyrosine-protein kinase erbB-2 (Homo sapiens) (P04626 whole entry, looked up): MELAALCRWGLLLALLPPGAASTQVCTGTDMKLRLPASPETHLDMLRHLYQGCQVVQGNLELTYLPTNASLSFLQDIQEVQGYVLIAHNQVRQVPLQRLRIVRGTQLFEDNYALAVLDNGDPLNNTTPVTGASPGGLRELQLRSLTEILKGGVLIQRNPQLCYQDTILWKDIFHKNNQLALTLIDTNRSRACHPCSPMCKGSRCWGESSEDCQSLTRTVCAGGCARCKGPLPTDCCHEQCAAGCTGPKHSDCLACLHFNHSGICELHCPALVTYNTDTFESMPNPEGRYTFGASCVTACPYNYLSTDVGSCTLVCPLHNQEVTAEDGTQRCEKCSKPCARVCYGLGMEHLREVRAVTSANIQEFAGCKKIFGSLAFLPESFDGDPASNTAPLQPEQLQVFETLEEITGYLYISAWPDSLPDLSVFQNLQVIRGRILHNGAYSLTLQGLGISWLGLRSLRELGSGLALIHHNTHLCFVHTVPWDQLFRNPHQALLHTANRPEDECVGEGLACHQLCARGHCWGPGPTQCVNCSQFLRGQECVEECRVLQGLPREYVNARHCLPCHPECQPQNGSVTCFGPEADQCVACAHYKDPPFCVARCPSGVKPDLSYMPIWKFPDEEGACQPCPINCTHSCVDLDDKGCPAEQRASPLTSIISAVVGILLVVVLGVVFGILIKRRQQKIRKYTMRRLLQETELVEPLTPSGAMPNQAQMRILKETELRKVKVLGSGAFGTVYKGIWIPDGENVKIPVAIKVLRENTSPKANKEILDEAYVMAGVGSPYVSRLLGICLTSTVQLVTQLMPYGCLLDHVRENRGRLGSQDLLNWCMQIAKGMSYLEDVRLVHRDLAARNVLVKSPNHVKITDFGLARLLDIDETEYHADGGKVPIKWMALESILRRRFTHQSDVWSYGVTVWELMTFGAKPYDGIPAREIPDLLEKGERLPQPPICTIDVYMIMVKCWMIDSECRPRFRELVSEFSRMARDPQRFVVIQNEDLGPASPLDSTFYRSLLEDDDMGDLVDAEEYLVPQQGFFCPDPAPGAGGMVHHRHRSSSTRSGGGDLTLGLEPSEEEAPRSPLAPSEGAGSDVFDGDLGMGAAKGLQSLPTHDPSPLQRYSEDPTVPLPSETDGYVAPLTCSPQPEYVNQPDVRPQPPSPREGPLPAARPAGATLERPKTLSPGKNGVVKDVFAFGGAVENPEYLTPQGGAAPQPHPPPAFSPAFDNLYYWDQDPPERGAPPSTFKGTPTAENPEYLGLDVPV
# [3] = SK-BR-3 cell growth inhibitors, pilot screen, 24 h, human (AID 572;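 active means viability at or below 10% of carrier control in both of two separate runs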;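 further: compound exposure lasted between 18 and 24 h rather than exactly 24 h; 100% = carrier-treated control wells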); settings: SK-BR-3 viability, CellTiter-Glo luminescence, at 10 µM, stronger effect = lower value
# [4] = HUVEC growth inhibition – cell-based, human, primary screen (AID 575;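 active means viability at or below 30% in both replicate assays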;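 further: 100% = median of untreated cell wells with 0.1% DMSO on each plate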); settings: HUVEC proliferation, CellTiter-Glo luminescence, 72 h; at 10 µM; stronger effect = lower value
# Summary of the method: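 Test system – primary HUVEC, no more than 12 passages · Dosing – one dose, 10 µM final, 0.1% DMSO · Times – 72 h treatment at 37 °C · Measured by – ATP-based CellTiter-Glo luminescent read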
# [5] = growth inhibitors of H69AR lung tumor, primary screen, human, duplicate replicates (AID 580;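 active means viability at or under a set limit in both replicates, limit being median viability minus 3 SD, cut at about 48% in these data, passing the limit was not always enough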;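 further: 100% = mean luminescence of untreated wells and 0% = no signal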); settings: H69AR lung tumor cells viability, ATP luminescence, 72 h; at 10 µM; stronger effect = lower value
# [6] = reversal of MRP1-mediated doxorubicin resistance, pilot screen, H69AR cells, doxorubicin co-treatment (AID 601;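 active means viability loss from added drug above about 55%, and viability with drug at most 40%, in both replicates, limit read from the data, passing the limit was not always enough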); settings: CellTiter-Glo, 72 h, at 10 µM; for differential viability (reversal): stronger effect = higher value
# [7] = 384-well plate pilot, post-Golgi transport modulator project, inhibition of yeast transport mutant growth (AID 636; in the data active means inhibition above about 31%); settings: absorbance 615 nm, about 18 h, stronger effect = higher value
# [8] = growth suppression of yeast trafficking mutant, preliminary HTS, modulators of trafficking downstream of Golgi apparatus project, 1536-format plate, OD 615 nm (AID 637); settings: yeast transport mutant growth, absorbance 615 nm, 18 h; stronger effect = higher value
# [9] = H69AR cells + 2 uM doxorubicin, measured here: viability with 2 uM doxorubicin, stronger effect = lower value
# [10] = H69AR cells, compound alone cytotoxicity
Structure (SMILES),viability [1] [%],Her2 level [2],viability [3],viability [4],viability [5],differential viability (reversal) ([6]; H69AR cells + 2 uM doxorubicin),"viability [6, 9] [%]","viability [6, 10] [%]",inhibition [7],inhibition [8]
CCOc1cc(C2NC(=O)N(C)C(C)=C2C(=O)OC)cc(Br)c1O (stereo not given),112,79.5% (inactive),112% (inactive),69.9% (inactive),93.8% (inactive),21.3% (inactive),72.6,93.8,-4.73% (inactive),4.44% (inactive)
COc1cc(Cn2c(-c3nonc3N)nc3ccccc32)ccc1C,104,71.5% (inactive),104% (inactive),38.9% (inactive),17.8% (active),-29.2% (inactive),47.1,17.8,-3.92% (inactive),1.59% (inactive)
O=C(CCc1ccc(S(=O)(=O)N2CCOCC2)cc1)NCCc1ccccn1,100,102% (inactive),100% (inactive),94.8% (inactive),87.9% (inactive),-13.7% (inactive),102,87.9,-1.04% (inactive),-4.13% (inactive)
NS(=O)(=O)c1ccc(NC(=O)N[C@@H](Cc2ccccc2)C(=O)O)cc1,82.5,95.5% (inactive),82.5% (inactive),95.6% (inactive),97.6% (inactive),5% (inactive),92.6,97.6,-3.73% (inactive),4.52% (inactive)
COc1ccccc1C(=O)N1CCN(CCc2ccccc2)CC1,102,124% (inactive),102% (inactive),88.2% (inactive),103% (inactive),3.95% (inactive),99.2,103,0% (inactive),-4.17% (inactive)
CSC(=O)CC(=O)NC(=O)c1ccccc1,102,97% (inactive),102% (inactive),108% (inactive),97.9% (inactive),-5.79% (inactive),104,97.9,-1.05% (inactive),5.74% (inactive)
CCN1CCN(C(=O)c2cc3c(=O)n(C)c4ccccc4c3n2C)CC1,110,94% (inactive),110% (inactive),88.2% (inactive),77.6% (inactive),-9.27% (inactive),86.9,77.6,0.4% (inactive),-1.33% (inactive)
CCOC(=O)N1CCC(NC(=O)C2CCCN2C(=O)OCc2ccccc2)CC1 (stereo not given),93,106% (inactive),93% (inactive),103% (inactive),90.7% (inactive),-2.27% (inactive),93,90.7,2.89% (inactive),-7.1% (inactive)
CC(C)CCNC(=O)C(c1ccco1)N(CC1CCCO1)C(=O)Cn1nnc2ccccc21 (stereo not given),100,100% (inactive),100% (inactive),101% (inactive),94.4% (inactive),1.64% (inactive),92.8,94.4,-0.67% (inactive),-0.16% (inactive)
Cn1c(NCc2cccc(Br)c2)nc2ccccc21,87,86.5% (inactive),87% (inactive),83.7% (inactive),81.1% (inactive),7.16% (inactive),73.9,81.1,-4.27% (inactive),-3.87% (inactive)
Cc1c(NC(=O)c2coc(=O)c(Br)c2)c(=O)n(-c2ccccc2)n1C,85,27.5% (active),85% (inactive),72.9% (inactive),1.47% (active),-0.165% (inactive),1.64,1.47,-4.55% (inactive),-4.92% (inactive)
COc1c2ccoc2nc2c(OC)c(OCC(O)C(C)(C)O)ccc12 (stereo not given),100,97.5% (inactive),100% (inactive),94.4% (inactive),95.4% (inactive),2.17% (inactive),93.2,95.4,-2.8% (inactive),3.39% (inactive)
O=C(COC(=O)c1ccco1)NCc1cccs1,112,97.5% (inactive),112% (inactive),98.9% (inactive),106% (inactive),10.7% (inactive),95.3,106,-7.76% (inactive),0% (inactive)
CN(C)S(=O)(=O)c1ccc(S(=O)(=O)N(Cc2ccco2)Cc2ccccc2Cl)cc1,93,93% (inactive),93% (inactive),100% (inactive),95.8% (inactive),7.62% (inactive),88.2,95.8,-9.18% (inactive),-2.7% (inactive)
COc1ccc(-c2nnn(CCc3nn[nH]n3)n2)cc1OC,119,98.5% (inactive),119% (inactive),96.9% (inactive),95.5% (inactive),-3.76% (inactive),99.2,95.5,-3.6% (inactive),9.18% (inactive)
CC(C)(C)c1ccc(OCC(=O)O)cc1,102,96.5% (inactive),102% (inactive),108% (inactive),104% (inactive),13.4% (inactive),91,104,-5.73% (inactive),8.69% (inactive)

Structure (SMILES),viability [1] [%],Her2 level [2],viability [3],viability [4],viability [5],differential viability (reversal) ([6]; H69AR cells + 2 uM doxorubicin),"viability [6, 9] [%]","viability [6, 10] [%]",inhibition [7],inhibition [8]
S=C(NCC1CCCO1)n1nnc2ccccc21 (stereo not given),121,49% (active),121% (inactive),66.2% (inactive),74.8% (inactive),0.715% (inactive),74.1,74.8,-1.07% (inactive),-0.95% (inactive)
O=C(CSc1nc2ccccc2nc1SCC(=O)N1CCOCC1)N1CCOCC1,100,98% (inactive),100% (inactive),110% (inactive),95.7% (inactive),1.15% (inactive),94.5,95.7,-1.03% (inactive),0.17% (inactive)
Cc1ccc(S(=O)(=O)N2CCN(C(=O)CSc3nnnn3C)C2)cc1,110,104% (inactive),110% (inactive),85.3% (inactive),102% (inactive),1.78% (inactive),101,102,-0.66% (inactive),0.17% (inactive)
Cc1ccccc1N1CC(c2nc3ccccc3[nH]2)CC1=O (stereo not given),102,91.5% (inactive),102% (inactive),87.7% (inactive),96.1% (inactive),-0.615% (inactive),96.7,96.1,-0.92% (inactive),-5.71% (inactive)
CCC(C)(C)NC(=O)CN(C(=O)c1snc(C(N)=O)c1N)c1ccc2c(c1)OCO2,104,94% (inactive),104% (inactive),110% (inactive),110% (inactive),7.68% (inactive),102,110,-4.93% (inactive),-1.27% (inactive)
CC(C)CC(=O)N1CCN(S(=O)(=O)c2ccc(F)cc2)CC1,86.5,102% (inactive),86.5% (inactive),86.5% (inactive),94.9% (inactive),9.04% (inactive),85.8,94.9,2.56% (inactive),27% (inactive)
CCOC(=O)c1[nH]c(C)c(C(=O)Nc2cc(OC)ccc2OC)c1C,81,65% (inactive),81% (inactive),47.4% (inactive),25.5% (active),-45.8% (inactive),71.3,25.5,-2.24% (inactive),-4.92% (inactive)
CCOC(=O)N1CCN(Cc2nc3c(c(=O)[nH]c(=O)n3C)n2Cc2cc(C)ccc2C)CC1,102,105% (inactive),102% (inactive),112% (inactive),96.1% (inactive),7.95% (inactive),88.1,96.1,-2.27% (inactive),0.32% (inactive)
CCOCCCNC(=O)c1cc2sc(Cl)cc2n1CC,89,88% (inactive),89% (inactive),60% (inactive),28.5% (active),-44% (inactive),72.5,28.5,-8.36% (inactive),-0.95% (inactive)
CCn1ncc(C2=NOC(C(=O)Nc3ccc4c(c3)OCO4)C2)c1C (stereo not given),95.5,139% (inactive),95.5% (inactive),108% (inactive),94.8% (inactive),0.945% (inactive),93.9,94.8,-3.97% (inactive),-4.92% (inactive)
COCCN(CCOC)C(=O)c1sc2nc(-c3ccccc3)cn2c1C,93,78% (inactive),93% (inactive),82.4% (inactive),93.1% (inactive),10.4% (inactive),82.7,93.1,-3.82% (inactive),-5% (inactive)
Cn1c(=O)c2c3c(sc2n2c(SCC(=O)c4ccc(Cl)cc4)nnc12)COC(C)(C)C3,119,102% (inactive),119% (inactive),76.6% (inactive),79.7% (inactive),23.3% (inactive),56.4,79.7,-0.91% (inactive),-2.7% (inactive)
O=C(Nc1ccc(S(=O)(=O)N2CCc3ccccc32)cc1)c1ccc2c(c1)OCO2,77,75.5% (inactive),77% (inactive),76.7% (inactive),103% (inactive),2.24% (inactive),100,103,3.51% (inactive),-8.73% (inactive)
O=C1CC(c2ccsc2)c2cc3c(cc2N1)OCCO3 (stereo not given),103,98.5% (inactive),103% (inactive),67.6% (inactive),26.9% (active),-33.3% (inactive),60.2,26.9,-2.93% (inactive),-5.25% (inactive)
CCCNC(=O)C1=C(C)C(=O)OC12CCC(C)CC2 (stereo not given),94.5,102% (inactive),94.5% (inactive),87.2% (inactive),95.3% (inactive),5.14% (inactive),90.2,95.3,2.27% (inactive),3.61% (inactive)
CCOC(=O)Cc1csc(NC(=O)CSc2nnc(C(C)C)n2CC)n1,126,86% (inactive),126% (inactive),88% (inactive),89.8% (inactive),1.63% (inactive),88.2,89.8,-6.13% (inactive),1.59% (inactive)
